Screening results: PubChem BioAssay, Broad Institute
Rows were chosen to be rich in hits. Some 2.9% of all compounds tested hit in one or more screens of this group.
ERAP1 HTS inh: human ERAP1 aminopeptidase inhibitors, primary screen, biochemical, single point, plate reader. Endoplasmic reticulum aminopeptidase 1 (Homo sapiens), Q9NZ08. recombinant ERAP1, Leu-AMC fluorescence, 60 min. inhibition, % at 10.7 µM. 0.15% of 340,000 active. AID 652197, 2013;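 active = mean replicate inhibition of at least 30%, or all replicates individually reaching that 30% level; inactive = mean below 30% and not every replicate reaching it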
SIRT5 block: SIRT5 desuccinylase inhibitors, primary screen, biochemical, fluorescence imaging, single point, set 5 | NAD-dependent protein deacylase sirtuin-5, mitochondrial (Homo sapiens), Q9NXA8 | Purified SirT5, succinyl-peptide AMC, trypsin-coupled fluorescence | inhibition, % at 15 µM | 1.1% of 330,000 active; in the data active = inhibition above about 15%; inconclusive = no clear call, values can overlap the other calls
Target sequence (Q9NXA8 whole entry, looked up): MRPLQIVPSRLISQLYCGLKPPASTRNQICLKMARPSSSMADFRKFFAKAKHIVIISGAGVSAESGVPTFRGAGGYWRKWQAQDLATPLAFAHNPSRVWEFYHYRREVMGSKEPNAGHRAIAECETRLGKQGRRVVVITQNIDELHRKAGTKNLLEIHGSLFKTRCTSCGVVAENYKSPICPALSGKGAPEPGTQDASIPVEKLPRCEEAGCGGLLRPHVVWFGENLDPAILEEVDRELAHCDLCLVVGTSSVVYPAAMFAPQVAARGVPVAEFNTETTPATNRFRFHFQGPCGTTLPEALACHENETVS
S100A4 MyoIIA: inhibitors of S100A4-myosin IIA peptide binding, primary screen, biochemical, fluorescence polarization, TAMRA-MyoIIA peptide | Protein S100-A4 (Homo sapiens), P26447 | inhibition, % at 10.7 µM | 0.14% of 360,000 active;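 active = mean inhibition of at least 70% across replicates, with every replicate also reaching that level; inconclusive = mean inhibition reaches 70% but some replicates fall short; inactive = mean inhibition below 70%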
Target sequence (P26447 whole entry, looked up): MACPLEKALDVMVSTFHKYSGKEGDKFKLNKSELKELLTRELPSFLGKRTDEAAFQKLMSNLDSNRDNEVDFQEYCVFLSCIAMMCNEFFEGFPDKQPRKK
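assay system = human S100A4 monomer with TAMRA-labelled myosin IIA peptide | also added = labelled myosin peptide probe, 5 nM | incubation = 5 min between mix addition and reading | control set = DMSO and TFP controls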
CAL PDZ FP-1: untagged CAL PDZ binding inhibitors, primary screen, biochemical, fluorescence polarization, HTS. Golgi-associated PDZ and coiled-coil motif-containing protein (Homo sapiens), Q9HD26. purified CAL PDZ, TMR-peptide fluorescence polarization, 1 h. inhibition, % at 24.9 µM. 0.92% of 300,000 active;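 active = mean inhibition of at least 30% with at least half of replicates also reaching 30%; inconclusive = no clear call, values can overlap the other calls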
DENV2 CPE: inhibitors of DENV2 cytopathic effect, primary screen, cell-based, plate reader, single concentration | DENV2-infected cells, cytopathic effect rescue | CPE inhibition, % at 9.99 µM | 1.7% of 350,000 active; in the data active = CPE inhibition above about 20%, passing the limit was not always enough; inconclusive = no clear call, values can overlap the other calls; tested in BHK-21 cells
CAL PDZ FP-2: CAL PDZ peptide-binding inhibitors, primary screen, biochemical, fluorescence polarization, Cer-tagged CAL PDZ, HTS; Golgi-associated PDZ and coiled-coil motif-containing protein (Homo sapiens), Q9HD26; purified CAL PDZ, TMR-peptide fluorescence polarization, 1 h; inhibition, % at 20 µM; 0.02% of 330,000 active; AID 504414, 2011;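 active = highest replicate inhibition of at least 40%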
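Control set: unlabelled peptide and DMSO controls / Material: purified CerCALP PDZ construct / Timing: 1 h incubation at room temperature before polarization reading / Doses: 20 µM, one dose / Detection: fluorescence polarization (mP)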
Large screens that a line does not name were inactive; ! = a repeat was not active.

CCC(=O)N1CC2(C1)[C@@H](c1ccccc1)[C@@H](CO)N2C(=O)c1ccccc1	none (no result: CAL PDZ FP-1, CAL PDZ FP-2)
COc1cccc(-c2ccc([C@@H]3[C@@H](C#N)N(C(=O)Cc4ccccc4)[C@@H]3CO)cc2)c1	DENV2 CPE 26.3 (no result: CAL PDZ FP-1, CAL PDZ FP-2)
CC(=O)N(C)C[C@H]1Oc2ncc(C#CCC3CCCC3)cc2C(=O)N([C@@H](C)CO)C[C@H]1C	SIRT5 block 19.0 (no result: CAL PDZ FP-1, CAL PDZ FP-2)
CCCCOc1ccc(C(=O)N/N=C/c2ccc(OCCN3CCCCC3)c(OC)c2)cc1	DENV2 CPE 32
Cc1cccc(N2CCN(C(=O)CCc3nc4ccccc4[nH]3)CC2C)c1 (stereo unspecified)	SIRT5 block 17
CCOC(=O)/C(C#N)=C/c1cc2ccccc2nc1N1CCCCC1	SIRT5 block 111.9
NC(=O)C1(C(N)=O)OC1c1ccccc1 (stereo unspecified)	none (no result: ERAP1 HTS inh)
COc1cccc(-c2ccc([C@@H]3[C@H](CO)N4CCCCN(CC5CCOCC5)C[C@@H]34)cc2)c1	none (no result: CAL PDZ FP-1, CAL PDZ FP-2)
CC(=O)Nc1cccc(NC(=O)C2CCN(C(=O)c3ccco3)CC2)c1	none (no result: CAL PDZ FP-1)
Cc1ccc(-c2cnc3c(c2)C(=O)N([C@@H](C)CO)C[C@H](C)[C@H](CN(C)C)O3)cc1	SIRT5 block 16 (no result: CAL PDZ FP-1, CAL PDZ FP-2)
Cc1ccc2c(c1)[C@H]1[C@H](CO2)[C@H](c2ccccc2)[C@]2(C)C(=O)Nc3ccc(Cl)cc3C(=O)N12	SIRT5 block 16
CO[C@H]1CN(C)C(=O)c2ccc(NC(=O)C3CCOCC3)cc2OC[C@@H](C)N(Cc2cccnc2)C[C@H]1C	none (no result: SIRT5 block, CAL PDZ FP-1, CAL PDZ FP-2)
Cc1ccccc1S(=O)(=O)N1C(c2ccc(Cl)cc2)CC=C(C(=O)O)C1c1cccc(Cl)c1 (stereo unspecified)	DENV2 CPE 67 (no result: SIRT5 block, CAL PDZ FP-1, CAL PDZ FP-2)
O=C(C[C@H]1C=C[C@H](NC(=O)c2ccc(F)cc2)[C@H](CO)O1)NCc1ccncn1	S100A4 MyoIIA 116.4 (no result: CAL PDZ FP-1, CAL PDZ FP-2)
CN1OC[C@@H]2CN(Cc3cc(Cl)cc(Cl)c3)[C@H](c3cccc(-c4ccc(C#N)cc4)c3)C[C@@H]21	DENV2 CPE 24 (no result: CAL PDZ FP-1, CAL PDZ FP-2)
Cc1noc(C)c1NC(=O)N(C)C[C@H]1OCCCC[C@H](C)Oc2ccc(NC(=O)C3CCCCC3)cc2C(=O)N([C@H](C)CO)C[C@@H]1C	none (no result: CAL PDZ FP-1, CAL PDZ FP-2)
CCO[C@@H]1OC(C(=O)N2CCN(Cc3ccc4c(c3)OCO4)CC2)=C[C@H](C(C)(C)C)[C@H]1CCCO	none (no result: CAL PDZ FP-1, CAL PDZ FP-2)
O=C(CN1CCN(C(=O)C2CCC2)CC1)Nc1ccc(F)cc1	DENV2 CPE 32
CCCc1cn([C@H]2C[C@@H]3O[C@H](CO)CC[C@@H]3O[C@@H]2CCc2ccc(-c3ccc(OC)cc3)cc2)nn1	none (no result: CAL PDZ FP-1, CAL PDZ FP-2)
CO[C@H]1CN(C)C(=O)c2cc(NC(=O)c3ccc4c(c3)OCO4)ccc2OC[C@H](C)N(CC2CC2)C[C@@H]1C	none (no result: CAL PDZ FP-1, CAL PDZ FP-2)
CCOC1=C/C(=C/c2c(N)n3nc(CC(=O)N4CCCC4)sc3nc2=O)C=CC1=O	none
C[C@H](CO)N1C[C@H](C)[C@@H](CN(C)S(C)(=O)=O)OCCCC[C@H](C)Oc2ccc(NC(=O)CCCN(C)C)cc2C1=O	none (no result: CAL PDZ FP-1, CAL PDZ FP-2)
C[C@@H]1CN([C@H](C)CO)C(=O)c2cc(-c3cccnc3)cnc2O[C@H]1CN(C)C	none (no result: CAL PDZ FP-1, DENV2 CPE, CAL PDZ FP-2)
COc1cc2ccc(=O)oc2cc1O	ERAP1 HTS inh 74
Cc1ccc(OCC(=O)Nc2c(C)ccc3nsnc23)cc1	CAL PDZ FP-1 52
CC(C)(C)CC(=O)NC(=S)Nc1ccccc1[N+](=O)[O-]	CAL PDZ FP-1 101
C[C@H]1CN([C@@H](C)CO)C(=O)c2cccc(NC(=O)Nc3ccc(C(F)(F)F)cc3)c2O[C@@H]1CN(C)C(=O)Nc1cccc2ccccc12	none (no result: CAL PDZ FP-1, CAL PDZ FP-2)
C[C@H]1CN([C@@H](C)CO)C(=O)CCCn2nncc2CO[C@@H]1CN(C)C(=O)c1ccc2ccn(C)c2c1	SIRT5 block 38! (no result: CAL PDZ FP-1, CAL PDZ FP-2)
Cc1cc(C)nc(N/N=C/C2=C(N3CCOCC3)C(=C\c3ccc(Cl)cc3)/CC2)n1	none (no result: ERAP1 HTS inh, SIRT5 block, S100A4 MyoIIA, DENV2 CPE)
CCCc1cn([C@@H]2C[C@@H]3O[C@H](CO)CC[C@@H]3O[C@@H]2CCc2ccc(-c3cccc(OC)c3)cc2)nn1	none (no result: CAL PDZ FP-1, CAL PDZ FP-2)
